From ChEMBL document CHEMBL2417547 (J Med Chem, 2013)

What was measured:
CYP19 (aromatase) = molecular target: T1, CYP19 (aromatase) (Homo sapiens, UniProt P11511); assay: Inhibition of microsomal CYP19 in human placenta using [1beta-3H]-androstenedione as substrate at 2 uM by 3H2O method relative to control; conditions: placental microsomes, probe [1beta-3H]-androstenedione
T1 sequence (P11511 whole entry): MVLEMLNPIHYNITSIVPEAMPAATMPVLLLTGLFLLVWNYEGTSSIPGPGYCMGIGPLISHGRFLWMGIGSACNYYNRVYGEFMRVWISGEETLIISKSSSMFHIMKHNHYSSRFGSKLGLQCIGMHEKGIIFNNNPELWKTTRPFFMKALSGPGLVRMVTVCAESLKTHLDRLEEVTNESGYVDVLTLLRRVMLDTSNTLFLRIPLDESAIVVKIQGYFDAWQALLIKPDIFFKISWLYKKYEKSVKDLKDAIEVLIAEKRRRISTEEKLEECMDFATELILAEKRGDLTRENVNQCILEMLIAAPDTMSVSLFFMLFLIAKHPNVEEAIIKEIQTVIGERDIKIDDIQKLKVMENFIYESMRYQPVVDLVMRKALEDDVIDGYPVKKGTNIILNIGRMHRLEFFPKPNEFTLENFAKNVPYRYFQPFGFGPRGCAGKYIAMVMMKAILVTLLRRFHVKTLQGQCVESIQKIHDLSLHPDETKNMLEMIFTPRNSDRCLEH
Summary of the method: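 Human placental microsomes as the CYP19 source, with [1β-3H]androstenedione at 500 nM. Activity read by 3H2O release. Compound at 2 μM. Percent inhibition is the mean of at least three experiments (deviations <25%); values ≤5% are not significant.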

[1] = molecular target: T2, Cytochrome P450 11B2, mitochondrial (Homo sapiens, UniProt P19099); assay: Inhibition of human CYP11B2 expressed in hamster V79MZh cells using [1,2-3H]-11-deoxycorticosterone as substrate; assay type: cell-based
T2 sequence (P19099 whole entry): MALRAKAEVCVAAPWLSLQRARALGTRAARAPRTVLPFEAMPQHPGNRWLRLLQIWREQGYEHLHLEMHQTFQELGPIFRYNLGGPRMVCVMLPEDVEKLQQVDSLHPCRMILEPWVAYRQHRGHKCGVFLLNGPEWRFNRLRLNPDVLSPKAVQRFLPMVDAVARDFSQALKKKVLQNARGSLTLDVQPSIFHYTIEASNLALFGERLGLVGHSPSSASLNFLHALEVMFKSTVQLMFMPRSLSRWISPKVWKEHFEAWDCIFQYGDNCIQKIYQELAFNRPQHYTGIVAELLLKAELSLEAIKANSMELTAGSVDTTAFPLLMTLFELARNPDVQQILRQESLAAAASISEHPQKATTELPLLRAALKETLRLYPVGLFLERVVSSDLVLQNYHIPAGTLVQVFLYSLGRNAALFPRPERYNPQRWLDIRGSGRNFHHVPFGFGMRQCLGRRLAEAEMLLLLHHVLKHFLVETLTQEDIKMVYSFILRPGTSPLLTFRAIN
Summary of the method: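 V79MZh hamster fibroblasts expressing human CYP11B1 or CYP11B2 were incubated with [1,2-3H]-11-deoxycorticosterone (100 nM) plus inhibitor at a range of concentrations. The selectivity factor is IC50(CYP11B2)/IC50(CYP11B1).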

Cytochrome P450 2A6 = molecular target: T3, Cytochrome P450 2A6 (Homo sapiens, UniProt P11509); assay: Inhibition of CYP2A6 (unknown origin) using coumarin as substrate; assay type: ADME
T3 sequence (P11509 whole entry): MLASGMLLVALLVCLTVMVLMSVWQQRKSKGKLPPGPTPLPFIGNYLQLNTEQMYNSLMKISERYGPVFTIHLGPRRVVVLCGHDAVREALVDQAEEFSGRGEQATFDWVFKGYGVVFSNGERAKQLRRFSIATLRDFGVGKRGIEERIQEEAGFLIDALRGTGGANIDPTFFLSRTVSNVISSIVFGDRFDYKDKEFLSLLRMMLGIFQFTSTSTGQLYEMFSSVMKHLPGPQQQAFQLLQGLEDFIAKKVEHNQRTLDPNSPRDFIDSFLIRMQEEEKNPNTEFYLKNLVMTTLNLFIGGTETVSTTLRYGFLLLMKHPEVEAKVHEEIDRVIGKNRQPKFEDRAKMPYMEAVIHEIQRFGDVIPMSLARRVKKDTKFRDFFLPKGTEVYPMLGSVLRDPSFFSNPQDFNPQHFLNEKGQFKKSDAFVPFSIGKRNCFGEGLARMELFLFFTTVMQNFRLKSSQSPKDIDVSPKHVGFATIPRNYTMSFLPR
Summary of the method: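 Commercial CYP2A6/coumarin inhibitor screening kit with coumarin as substrate at 3 μM, run per the kit instructions. IC50 determined.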

[2] = Half life in rat liver S9 fraction at 1 uM by LC-MS/MS analysis; assay type: ADME, subcellular
Summary of the method: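 Test compound at 1 μM with 1 mg/mL pooled rat liver S9, 2 mM NADPH regenerating system, 1 mM UDPGA and 0.1 mM PAPS (phase I and II), 37 °C. Sampled at 0, 5, 15 and 60 min and quenched with 2 volumes of cold acetonitrile containing internal standard. Remaining compound measured by LC-MS/MS to give t1/2 and CLint; mean of more than three repeats.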

[3] = molecular target: T4, Cytochrome P450 11B1, mitochondrial (Rattus norvegicus, UniProt P15393); assay: Inhibition of rat CYP11B1 expressed in hamster V79MZh cells using [1,2-3H]-11-deoxycorticosterone as substrate; assay type: cell-based
T4 sequence (P15393 whole entry): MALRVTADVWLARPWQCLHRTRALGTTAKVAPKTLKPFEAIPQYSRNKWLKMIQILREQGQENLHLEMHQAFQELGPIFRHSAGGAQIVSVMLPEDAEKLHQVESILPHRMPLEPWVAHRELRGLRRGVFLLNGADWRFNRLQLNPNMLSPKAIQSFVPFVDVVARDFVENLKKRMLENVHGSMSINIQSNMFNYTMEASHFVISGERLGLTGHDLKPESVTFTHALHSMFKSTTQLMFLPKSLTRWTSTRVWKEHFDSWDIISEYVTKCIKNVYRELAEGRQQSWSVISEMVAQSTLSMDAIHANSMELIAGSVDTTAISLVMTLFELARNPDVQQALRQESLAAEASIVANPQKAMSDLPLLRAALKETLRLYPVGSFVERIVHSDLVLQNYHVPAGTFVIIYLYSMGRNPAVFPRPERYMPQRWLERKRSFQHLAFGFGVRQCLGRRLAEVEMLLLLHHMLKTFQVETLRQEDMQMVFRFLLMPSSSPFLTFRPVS
Summary of the method: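 V79MZh cells expressing rat CYP11B1 were incubated with [1,2-3H]-11-deoxycorticosterone (100 nM) and inhibitor at varying concentrations. IC50 is the mean of more than three repeats.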

## Cc1cncc(Cc2ccc(-c3ccccc3)nc2)c1
CYP19 (aromatase)
  inhibition at 2 µM: 1%
[1]
  IC50: 33 nM
Cytochrome P450 2A6
  IC50: 106000 nM
[2]
  half-life at 1 µM: 16 min
[3]
  IC50: 2440 nM
